# How the values were obtained:
# Assay type in all cases: biochemical
# [1] = target: Wt-Tau441 (Homo sapiens, UniProt P10636); assay: ThT fluorescence assay of Wt-Tau fibrillization
# In short: (§1)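 Lyophilized full-length Tau441 (wild-type or ΔK280) was diluted to 40 µM stock in 25 mM NaPi, 25 mM NaCl, 2.5 mM EDTA, pH 6.8, and used at 10 µM final with 25 µM ThT. Aggregation was started with 0.0625 µM heparin. Water-dissolved test compound was added at 50, 10 or 1 µM. Fluorescence was followed over time. Curves were fitted to a Boltzmann sigmoid and scaled to maximal control fluorescence; Wt-Tau relative F was taken at 30 h.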
# [2] = target: Tau441-ΔK280 (Homo sapiens, UniProt P10636, DEL597-597); assay: ThT fluorescence assay of Tau-ΔK280 fibrillization; conditions: both 5/1 and 1/1 ratios
# In short: as §1
# [3] = target: Aβ1-42 (Homo sapiens, UniProt P05067); assay: ThT fluorescence assay of Aβ1-42 fibrillization; conditions: compound/Aβ1-42 ratio 1/1
# Chain of Aβ1-42 (P05067 672-713): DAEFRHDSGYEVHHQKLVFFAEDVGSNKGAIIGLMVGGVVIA
SMILES,decrease of F versus Wt-Tau control ([1]; compound/Wt-Tau ratio 0.1/1) [%],"t1/2, change versus Wt-Tau control ([1]; compound/Wt-Tau ratio 1/1, N.A. = no aggregation)","inhibition of the aggregation of Wt-Tau (in words) ([1]; compound/Wt-Tau ratio 5/1, ThT)",inhibition of the aggregation of Tau-ΔK280 (in words) [2],"F, change versus Aβ1-42 control [3] [%]"
"CN(C)c1ccc2nc3ccc(=[N+](C)C)cc-3sc2c1 [MB, methylthioninium chloride]",50,+55%,complete inhibition,complete inhibition,–
Oc1ccc(/C=C/c2cc(O)cc(O)c2)cc1 [Resveratrol],–,–,–,–,-78
